In ChEMBL document CHEMBL1134602, “A new class of symmetric bisbenzimidazole-based DNA minor groove-binding agents showing antitumor activity” (J Med Chem, 2001):

Tests used:
CH1 [1] = assay: Antitumor activity of compound for 96-h exposure in CH1 human ovarian cell line; format: functional, cell-based; conditions: CH1, 96 h
Summary of the method: (§1)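 Cells grown as monolayers in DMEM with 10% fetal bovine serum, 2 mM glutamine and 0.5 µg/mL hydrocortisone, in 6% CO2. Seeded at 3000-5000/well and attached overnight. Serial drug dilutions (compound dissolved in 10% DMSO) added to quadruplicate wells, 96 h. Fixed with TCA, stained with SRB, absorbance read at 540 nm. IC50 is the concentration giving 50% of control absorbance. Resistance factor is resistant-subline IC50 divided by parent IC50.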

SK-OV-3 [2] = assay: Antitumor activity of compound for 96-h exposure in SKOV-3 human ovarian cell line; format: functional, cell-based; conditions: SK-OV-3, 96 h; summary of the method: as §1
OVCAR-3 = assay: In vivo antitumor activity was determined after a dose of 4.5 mg/kg (ip) using hollow fiber assay against OVCAR-3 human ovarian carcinoma cells (ip-implanted fibers); format: functional
A2780 = assay: Antitumor activity of compound for 96-h exposure in A2780 human ovarian cell line; format: functional, cell-based; conditions: A2780, 96 h; summary of the method: as §1
SK-OV-3 [3] = assay: Growth inhibitory activity of compound for 6-h exposure in SKOV-3 cell line; format: functional, cell-based; conditions: Homo sapiens, SK-OV-3, 6 h
Summary of the method: (§2)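 SKOV-3 monolayers treated with serially diluted drug in quadruplicate wells. Drug aspirated after 2, 6 or 24 h and replaced with fresh medium for the rest of a 96-h period. Growth measured by TCA fixation, SRB staining and absorbance at 540 nm. IC50 is the concentration halving mean absorbance relative to untreated controls.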

SK-OV-3 [4] = assay: Growth inhibitory activity of compound for 24-h exposure in SKOV-3 cell line; format: functional, cell-based; conditions: Homo sapiens, SK-OV-3, 24 h; summary of the method: as §2
Mus musculus [5] = assay: Activity was determined in sc human tumor xenograft (hallow fiber) assays, adult female nude mice; format: functional
Mus musculus [6] = assay: Activity was determined in ip human tumor xenograft (hallow fiber) assays in adult female nude mice; format: functional
CH1 [7] = assay: In vivo antitumor activity was determined after a dose of 4 mg/kg (ip) using hollow fiber assay with (ip)implanted CH1 cells; format: functional, Homo sapiens
Summary of the method: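 CH1 cells trypsinized, seeded at 1 × 10^7 cells/mL into 2-cm PVDF fibers, heat-sealed and incubated 3 days. Fibers then implanted ip in nude mice. Next day a single 4 mg/kg ip dose given, or vehicle (10% DMSO/90% arachis oil). Fibers retrieved six days later; viable cells measured by MTT absorbance at 540 nm and expressed as % treated/control.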

Mus musculus [8] = species: Mus musculus; assay: Total score was determined, adult female nude mice; format: functional
[9] = Resistance factor was determined using the ratio of resistance of resistant cell line and its parent cell line
SK-OV-3 [10] = assay: Growth inhibitory activity of compound for 96-h exposure in SKOV-3 cell line; format: functional, cell-based; conditions: Homo sapiens, SK-OV-3, 96 h; summary of the method: as §1
SK-OV-3 [11] = assay: Growth inhibitory activity of compound for 2-h exposure in SKOV-3 cell line; format: functional, cell-based; conditions: Homo sapiens, SK-OV-3, 2 h; summary of the method: as §2
A2780cisR = assay: Antitumor activity of compound for 96-h exposure in A2780cisR (acquired resistance to cisplatin) human ovarian cell line; format: functional, cell-based; summary of the method: as §1

| Compound | IC50 (CH1 [1]) [nM] | IC50 (SK-OV-3 [2]) [nM] | IC50 (A2780) [nM] | IC50 (SK-OV-3 [3]) [nM] | IC50 (SK-OV-3 [4]) [nM] | IC50 (SK-OV-3 [10]) [nM] | IC50 (SK-OV-3 [11]) [nM] | IC50 (A2780cisR) [nM] | T/C (OVCAR-3) | Subcut score (Mus musculus [5]) | Ip score (Mus musculus [6]) | T/C (CH1 [7]) | Total score (Mus musculus [8]) | RF [9] |
| --- | --- | --- | --- | --- | --- | --- | --- | --- | --- | --- | --- | --- | --- | --- |
| COc1cccc2c1C(=O)c1c(O)c3c(c(O)c1C2=O)C[C@@](O)(C(=O)CO)C[C@@H]3O[C@H]1C[C@H](N)[C@H](O)[C@H](C)O1 [DOXORUBICIN] |  |  |  |  |  |  |  |  |  |  |  |  |  | 90 |
| CN1CCN(c2ccc3[nH]c(-c4ccc5[nH]c(-c6ccc(O)cc6)nc5c4)nc3c2)CC1 [HOECHST 33258] | 26500 | > 100000 | 12000 |  |  |  |  | 9500 |  |  |  |  |  |  |

The next lines start with results.

| IC50 (CH1 [1]) [nM] | IC50 (SK-OV-3 [2]) [nM] | IC50 (A2780) [nM] | IC50 (SK-OV-3 [3]) [nM] | IC50 (SK-OV-3 [4]) [nM] | IC50 (SK-OV-3 [10]) [nM] | IC50 (SK-OV-3 [11]) [nM] | IC50 (A2780cisR) [nM] | Compound | T/C (OVCAR-3) | Subcut score (Mus musculus [5]) | Ip score (Mus musculus [6]) | T/C (CH1 [7]) | Total score (Mus musculus [8]) | RF [9] |
| --- | --- | --- | --- | --- | --- | --- | --- | --- | --- | --- | --- | --- | --- | --- |
| 240 | 375 | 235 | 105 | 115 | 100 | 330 | 115 | CN(C)CCCOc1ccc(-c2nc3cc(-c4ccc5nc(-c6ccc(OCCCN(C)C)cc6)[nH]c5c4)ccc3[nH]2)cc1 | 0.56 | 4 | 12 | 0.79 | 16 | 5.8 |
| 3800 | 16500 | 13500 |  |  |  |  | 5100 | COc1ccc(-c2nc3cc(-c4ccc5[nH]c(-c6ccc(OC)cc6)nc5c4)ccc3[nH]2)cc1 |  | 0 | 8 |  | 8 |  |
| 1050 | 16000 | 4300 |  |  |  |  | 2700 | Oc1ccc(-c2nc3ccc(-c4ccc5nc(-c6ccc(O)cc6)[nH]c5c4)cc3[nH]2)cc1 |  | 0 | 10 |  | 10 |  |
